Data reported in ChEMBL document CHEMBL3352130, “Bioactive clerodane diterpenoids from the twigs of Casearia balansae” (J Nat Prod, 2014).
Values after ≈ are worked out from the molar mass of the structure shown. Active and inactive are the calls of the source. The calls are words filed in the database; no cut-off is given here.

Legend:
[1] = system: PC-12; test: Stimulation of NGF-mediated neurite outgrowth in rat PC12 cells incubated for 96 hrs by phase contrast microscopy; format: functional, cell-based; conditions: for EC50: PC-12, 96 h
Summary of the method: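 PC12 cells cultured and dissociated with EGTA as above, then plated on poly-L-lysine at 3 × 10^4 cells/well. After 24 h, exposed for 96 h to 20 ng/mL NGF plus graded compound concentrations in 1% FBS/1% HS. Phase-contrast count of cells with neurites ≥ soma diameter, as % of ≥100 cells per field (3 fields/well, 6 wells/sample). Triplicate runs. EC50 from linear or nonlinear concentration–response regression.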

[2] = system: PC-12; test: Induction of neurite outgrowth in rat PC12 cells incubated for 96 hrs by phase contrast microscopy; format: functional, cell-based
Summary of the method: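 PC12 cells grown at 37 °C in DMEM with 5% FBS and 5% horse serum, then dissociated with 1 mM EGTA in PBS for 15 min. Seeded at 3 × 10^4 cells/well on poly-L-lysine. After 24 h, switched to 1% FBS/1% HS with test compounds at various concentrations and no NGF, for 96 h. NGF 100 ng/mL served as positive control. Neurite-bearing cells: process ≥ cell-body diameter, as % of ≥100 cells × 3 fields × 6 wells. Triplicate.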

| Structure (SMILES) | Activity [1] | Activity [2] | EC50 [1] [µg/mL] |
| --- | --- | --- | --- |
| C=CC(=C)CC[C@]1(C)[C@H](C)CC[C@@]23C(=C[C@H](OC(=O)C(C)CC)C[C@@H]12)[C@@H](OC(=O)CCC)O[C@H]3OC(C)=O (stereo partly specified) | inactive | inactive |  |
| C=CC(=C)CC[C@]1(C)[C@H](C)C[C@H](OC)[C@@]2(C=O)C(C=O)=C[C@H](OC(=O)C(C)CC)C[C@@H]12 (stereo partly specified) | inactive | inactive |  |
| C=CC(=C)CC[C@]1(C)[C@H](C)C[C@H](OC)[C@@]23C(=CC(=O)C[C@@H]12)[C@@H](OC(C)=O)O[C@H]3OC(C)=O | Dose-dependent effect | inactive | 2.5 (≈ 5.6 µM) |
| C=CC(=C)CC[C@]1(C)[C@H](C)C[C@H](OC)[C@@]23C(=C[C@H](OC(=O)C(C)CC)C[C@@H]12)[C@@H](OC(=O)CCC)O[C@H]3OC(C)=O (stereo partly specified) | Dose-dependent effect | inactive | 12.7 (≈ 22.6 µM) |
| C=CC(=C)CC[C@]1(C)[C@H](C)CC[C@@]23[C@H](OC(C)=O)O[C@H](OC(C)=O)[C@@H]2CC(=O)C[C@@H]13 | inactive | inactive |  |
| C=CC(=C)CC[C@]1(C)[C@H](C)CC[C@@]23C(=CC(=O)C[C@@H]12)[C@@H](OC(=O)CCC)O[C@H]3OC(C)=O | inactive | inactive |  |
| C=CC(=C)CC[C@]1(C)[C@H]2C[C@H](OC(=O)C(C)CC)C=C3[C@H](OC)O[C@H](OC(C)=O)[C@@]32[C@H](O)C[C@@H]1C (stereo partly specified) [CASEAMEMBRIN B] | Dose-dependent effect | inactive | 7.5 (≈ 15.3 µM) |
| C=CC(=C)CC[C@]1(C)[C@H](C)C[C@H](OC)[C@@]23C(=C[C@@H](OC(C)=O)C[C@@H]12)[C@@H](OC)O[C@H]3OC(C)=O | Dose-dependent effect | inactive | 2.4 (≈ 5.19 µM) |
| C=CC(=C)CC[C@]1(C)[C@H](C)C[C@H](OC)[C@@]23C(=C[C@H](OC(=O)CCC)C[C@@H]12)[C@@H](OC(=O)CCC)O[C@H]3OC(C)=O | Dose-dependent effect | inactive | 20.2 (≈ 36.9 µM) |
| C=CC(=C)CC[C@]1(C)[C@H](C)C[C@H](OC)[C@@]23C(=C[C@H](OC(=O)C(C)CC)C[C@@H]12)[C@@H](OC)O[C@H]3OC(C)=O (stereo partly specified) | Dose-dependent effect | inactive | 4 (≈ 7.93 µM) |
